Bioassay records: PubChem BioAssay, Sanford-Burnham Center for Chemical Genomics
An excerpt weighted towards active compounds, which were near 1.3% of everything screened.
PfG6PD inh: PfG6PD (Plasmodium falciparum) enzyme inhibition | actives 0.78% (n = 350,000) | PfGluPho enzyme, NADPH resazurin-diaphorase fluorescence | inhibition, % at 20 µM;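 active = inhibition reaching at least a set limit at 20 µM in the primary screen, cut at about 59% in these data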;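 note: 0% = DMSO wells with substrate and 100% = DMSO wells lacking glucose-6-phosphate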
HKDC1 inhibitor: HKDC1 (human) hexokinase inhibition; recombinant HKDC1, G6PDH/diaphorase resazurin coupled fluorescence; inhibition, % at 20 µM; actives 0.16% (n = 340,000); AID 493160;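 active = inhibition above about 35% when tested at 20 µM, limit read from the data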;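 note: plate controls were DMSO wells with enzyme for no effect and DMSO wells lacking enzyme for full effect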
Target sequence (Q2TB90 whole entry, looked up): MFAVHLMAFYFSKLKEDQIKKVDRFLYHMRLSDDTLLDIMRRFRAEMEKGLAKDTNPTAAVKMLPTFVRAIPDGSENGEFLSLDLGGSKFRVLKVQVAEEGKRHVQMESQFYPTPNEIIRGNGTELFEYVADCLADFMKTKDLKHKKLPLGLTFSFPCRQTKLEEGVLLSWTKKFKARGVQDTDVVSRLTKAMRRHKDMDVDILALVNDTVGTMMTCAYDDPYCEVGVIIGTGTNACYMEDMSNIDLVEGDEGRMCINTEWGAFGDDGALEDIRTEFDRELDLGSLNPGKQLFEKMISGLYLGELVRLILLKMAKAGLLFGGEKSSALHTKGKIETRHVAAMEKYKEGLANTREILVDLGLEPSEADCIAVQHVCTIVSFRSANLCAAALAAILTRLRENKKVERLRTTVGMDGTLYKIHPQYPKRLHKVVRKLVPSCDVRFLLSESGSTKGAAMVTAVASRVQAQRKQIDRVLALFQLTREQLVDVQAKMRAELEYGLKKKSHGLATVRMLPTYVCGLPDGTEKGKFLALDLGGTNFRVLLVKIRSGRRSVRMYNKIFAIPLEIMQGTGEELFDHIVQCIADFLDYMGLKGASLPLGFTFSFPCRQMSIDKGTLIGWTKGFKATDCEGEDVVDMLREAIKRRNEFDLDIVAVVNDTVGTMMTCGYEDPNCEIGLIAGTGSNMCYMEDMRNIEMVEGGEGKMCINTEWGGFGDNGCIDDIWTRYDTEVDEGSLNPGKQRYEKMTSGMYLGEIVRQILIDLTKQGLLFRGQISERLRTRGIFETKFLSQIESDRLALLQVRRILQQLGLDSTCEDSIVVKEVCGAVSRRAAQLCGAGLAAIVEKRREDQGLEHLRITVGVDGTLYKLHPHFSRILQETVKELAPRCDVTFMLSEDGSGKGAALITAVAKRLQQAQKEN
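System: Recombinant HKDC1 hexokinase | Amount: HKDC1 at 5 µg/mL | Reagent: Glucose with 1 mM ATP | Doses: Single 20 µM dose | Incubation: Reaction time 90 min, room temperature, protected from light | Signal: Coupled resazurin fluorescence, excitation 525 nm, emission 613 nm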
Diaph inh CS: inhibits diaphorase or chemically oxidizes, flagging diaphorase assay artifacts; diaphorase resazurin-to-resorufin fluorescence, NADH, 16 min; bacterial (C. kluyveri) enzyme, not human; inhibition, % at 20 µM; actives 0.69% (n = 190,000);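 active = primary screen inhibition at 20 µM above a set limit, cut at about 50% in these data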;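 note: plate controls were DMSO with full reaction for no effect and wells lacking NADH for full effect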
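material = Clostridium kluyveri diaphorase enzyme | amount = 0.14 U/mL diaphorase, enzyme working solution | schedule = incubation 16 min, room temperature | detection = fluorescence of resorufin formed from resazurin, Ex 544/Em 590 nm | benchmarks = positive control minus NADH, DMSO neutral control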
G6PDH CS: inhibits Leuconostoc G6PDH, flagging false hits in G6PDH-based assays; actives 0.12% (n = 200,000); Purified L. mesenteroides G6PDH, diaphorase/resazurin coupled fluorescence, 45 min; inhibition, % at 5 µM; in the data active = inhibition above about 50%
Diaph act CS: counter-screen for diaphorase-based assays: diaphorase activators and chemical reducers; actives 0.005% (n = 190,000); Diaphorase/resazurin coupled assay, resorufin fluorescence, 16 min; active compounds read high; 1 = vehicle wells, 0 = NADH-free wells; activation factor at 20 µM; AID 1229;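 active = diaphorase activity raised at least twofold by the compound at 20 µM; inactive = activation factor below 2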
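Material: purified diaphorase enzyme from Clostridium kluyveri; Also added: 0.114 mM NADH and 0.1 mM resazurin, final amounts; Doses: single compound dose of 20 µM, 1% DMSO final; Times: 16 min enzyme reaction, ambient temperature; Detection: resorufin fluorescence, excitation 544 nm, emission 590 nm; Measure: increased resorufin signal from activators or reducing compounds.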
PfG6PD confirm: PfG6PD inhibition, single-dose confirmed; recombinant PfGluPho, NADPH-diaphorase-resazurin fluorescence; AID 504753; shares compounds with PfG6PD inh; inhibition, % at 20 µM; actives 34% (n = 2,400);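 active = inhibition of at least 50% at 20 µM in any single replicate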;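 note: 0% = DMSO with substrate and 100% = DMSO lacking glucose-6-phosphate substrate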
Diaphorase 10uM: diaphorase inhibition or oxidation at 10 uM NADPH; actives 39% (n = 820); shares compounds with PfG6PD inh; inhibition, % at 20 µM; diaphorase-coupled resazurin reduction, fluorescence, NADPH 10 uM;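 active = average inhibition reaching 50% or more with the compound at 20 µM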;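 note: resorufin red fluorescence formed as diaphorase reduces resazurin using NADPH; 0% = DMSO with enzyme and 100% = DMSO without enzyme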
Diaph ctr 30uM: diaphorase inhibition or oxidation at 30 uM NADPH | shares compounds with PfG6PD inh | Diaphorase/resazurin coupled assay, resorufin fluorescence | inhibition, % at 20 µM | actives 29% (n = 820) | AID 504863;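 active = inhibition averaging 50% or more, tested at 20 µM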;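 note: 0% = DMSO with enzyme and 100% = DMSO wells lacking diaphorase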
Active calls of the source: *; nt = no result given.

SMILES	PfG6PD inh	HKDC1 inhibitor	Diaph inh CS	G6PDH CS	Diaph act CS	PfG6PD confirm	others
COC(=O)c1ccccc1C(=O)c1ccc2c(c1)NC(=O)CO2	68*	1	6	1	0.9	35
Cc1ccc(-c2csc(NC(=O)c3ccccc3F)c2C(=O)O)cc1	73*	14	nt	nt	nt	51*	Diaphorase 10uM=36;Diaph ctr 30uM=40
Oc1ccc(N2CCN(c3ccnc4cc(Cl)ccc34)CC2)cc1	66*	3	nt	nt	nt	-5
COc1ccc(Br)c(C=O)c1OS(=O)(=O)c1ccc(C)cc1	14	nt	nt	nt	nt	nt
O=C1C(=C(c2ccccc2)N2CCOCC2)Cc2ccccc21	66*	nt	nt	nt	nt	22
CCn1c(=S)sc2c(=O)n(-c3ccccc3)c(=S)[nH]c21	28	1	31	-4	0.7	nt
CCn1c(C)c(C(C)=O)c(N2CCN(c3cccc(Cl)c3)CC2)nc1=S	12	-3	33	15	0.7	nt
CC(C)c1nnc(NC(=O)c2ccc3ccccc3c2)s1	74*	-2	nt	nt	nt	30
COc1ccc(/C=C/c2nc3ccccc3n2C)cc1	73*	-5	5	2	1	56*	Diaphorase 10uM=50;Diaph ctr 30uM=44
Cc1ccc(NC(=O)c2ccc(Cl)c(N3C(=O)C=CC3=O)c2)cc1	100*	2	4	-2	1	100*	Diaphorase 10uM=-22;Diaph ctr 30uM=-7
Cc1cc(Cl)ccc1OCCNC(=S)NC(=O)c1cccnc1	-27	-3	nt	nt	nt	nt
COc1ccc(-c2cn3ccccc3n2)cc1OC	5	-2	14	-5	0.9	nt
Cc1ccc(C)c(NC(=O)CSc2nc(=O)n(CCN3CCOCC3)c3c2CCCC3)c1	-3	-4	nt	nt	nt	nt
Cc1ccc(S(=O)(=O)N(CCCc2c(C)nc(N)[nH]c2=O)Cc2ccc([N+](=O)[O-])cc2)cc1	62*	nt	nt	nt	nt	25
Cc1cc(C)cc(C(=O)N2CC(=O)Nc3ccccc32)c1	11	5	-4	1	1	nt
O=[N+]([O-])c1ccc(CN2CCOCCOCCN(Cc3ccc([N+](=O)[O-])cc3)CCOCC2)cc1	62*	-2	9	-8	0.9	-4
COC1CC(NC(C)=O)C(OC(=O)c2ccccc2)C(CBr)O1 (stereo not drawn)	-14	nt	nt	nt	nt	nt
Clc1ccc(C2Nc3cccc4cccc(c34)N2)cc1	32	12	nt	nt	nt	nt
COc1ccc2nc3ccccc3nc2c1N	71*	17	nt	nt	nt	14
Cc1ccc(S(=O)(=O)N2CCN(c3ccccc3)CC2)c(C)c1	-11	-2	nt	nt	nt	nt
CC(C)c1nnc(NC(=O)c2ccc3c(c2)OCO3)s1	73*	4	4	33	1	20
C=CCCC(=O)N1C[C@H]2CON(C)[C@H]2C[C@H]1c1cccc(Oc2ccccc2)c1	-2	nt	nt	nt	nt	nt
CCSS(=O)(=O)c1cccc2cccnc12	80*	2	nt	nt	nt	2
Cc1ccc(C)c2c1cc(C)c1nnc(SCC(=O)NCc3ccc4c(c3)OCO4)n12	94*	-8	0	-16	1	84*	Diaphorase 10uM=93*;Diaph ctr 30uM=70*
CCCCN1C(=O)C(CC(=O)NCCCCc2ccccc2)CC(C(=O)N(C)C)=C1C (stereo not drawn)	-8	nt	nt	nt	nt	nt
COc1ccc(N=c2oc3c(OC)cccc3cc2C(=O)NCc2ccco2)cc1OC	6	18	2	1	1	nt
O=c1[nH]c2ccc(NCc3ccccc3OCc3ccc(Cl)cc3)cc2[nH]1	73*	18	nt	nt	nt	47*	Diaphorase 10uM=-9;Diaph ctr 30uM=0
C#CCOCCOCCOCCNc1nc(N2CCN(C(=O)CCCCCCCCCCNC(=O)Cn3cc(C[C@@H](C)O)nn3)CC2)nc(N2CCN(C(=O)CCCCCCCCCCNC(=O)[C@H](CCCCN)n3cc(C[C@@H](C)CC)nn3)CC2)n1	58	-9	nt	nt	nt	nt
CCC1CCCCN1CCCCOc1cccc(Cl)c1 (stereo not drawn)	4	-5	nt	nt	nt	nt
COc1cc(/C=N/N2CCN(C3c4ccccc4-c4ccccc43)CC2)cc(OC)c1OC	-2	12	20	-27	0.8	nt
